Experiment [1] is described as follows: inhibitors of TNFa-induced NFkB p65 translocation, primary screen, imaging, HUVEC, MLSMR starter and 10KST1 sets (AID 438;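 active = inhibition above 20% together with a positive visual image hit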;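 note: compound added about 3h40 before a 20 min TNFalpha stimulation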;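 for inhibition: signal is the nuclear over cytoplasmic p65 intensity ratio per well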). The settings on record: HUVEC TNFa-induced p65 nuclear translocation; cell count: measured here: nuclei count (cytotoxicity indicator), at 2.08 µM; inhibition: at 2 µM, stronger effect = higher value, 0% TNFa-plus-vehicle, 100% no-TNFa wells.
Experiment [2] is described as follows: reduction of polyQ htt aggregates in cells – imaging, exon1htt(103Q)mCFP cells, high-content imaging, primary screen (AID 483;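 active = visual image review flags a hit and inhibition of aggregation exceeds 20%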;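 note: compound exposure lasted 3 days before fixation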;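 for nuclei count: percent of the per-plate median nuclei count of sample wells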). The following applies: exon1htt(103Q)mCFP cell line, aggregate imaging, at 2 µM; inhibition of aggregation: stronger effect = higher value; nuclei count: measured here: cell count, toxicity.
Experiment [3] is described as follows: endothelial E-selectin expression blockers – imaging, HUVEC, immunofluorescence, MLSMR starter and 10KST1 sets, primary screen (AID 487;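 active = visually confirmed hit in the image check and inhibition above 20%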;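 for inhibition: signal is fraction of cell area covered by stained E-selectin grains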;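 for nuclei count: 100% = median nuclei count of all wells on the same plate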). The settings on record: HUVEC TNFalpha-induced E-selectin immunofluorescence imaging, at 2 µM; inhibition: stronger effect = higher value; nuclei count: measured here: cell number, toxicity.
Experiment [4] concerns the target Voltage-gated potassium channel subunit beta-2 (Rattus norvegicus) (UniProt P62483). Kind of experiment: inhibitors of rat Kvbeta2 reductase activity – biochemical, NADPH fluorescence, primary screen (AID 622;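 active = fluorescence slope higher than the sample average by over 3 SD, cut at about -0.22 in these data, passing the limit was not always enough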;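 note: slope of raw intensity against log time taken from 70 to 1610 s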). The following applies: recombinant KvBeta, 4-cyanobenzaldehyde reduction, at 10 µM, stronger effect = higher value.
Experiment [5] has the same target. Briefly: enhancers of rat Kvbeta2 NADPH turnover – biochemical, NADPH fluorescence, primary screen (AID 623;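 active = NADPH fluorescence slope more negative than the mean of all samples by about 3 SD, 99.7% confidence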;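 note: fluorescence intensity change per second fitted from 20 to 320 s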). The following applies: Recombinant KvBeta, NADPH fluorescence decrease slope, 10 min; at 10 µM; stronger effect = lower value.
For experiment [6], the target named is Muscarinic acetylcholine receptor M4 (Homo sapiens) (UniProt P08173). Briefly: M4-linked GIRK flux change, two-sided – cell-based, HEK293 M4/GIRK, thallium flux, BTC-AM, M4 allosteric agonist project, primary screen (AID 625;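 active = fluorescence slope after compound addition differing from the mean of all tested samples at 99.7% confidence, mostly higher but some lower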;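 note: thallium influx through GIRK channels coupled to M4 in HEK293 cells with BTC-AM dye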). The following applies: at 10 µM, actives lie on both sides. In a few lines: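 System: HEK293 cells with M4 receptor and GIRK channels | Incubation: Cells overnight at 37 °C, BTC-AM loading 1 h, reads 2 min total | Technique: Kinetic BTC-AM fluorescence sampled at 1 Hz, 10 s pre-addition baseline | Measure: Post-addition slope, 15–24 s, of baseline-normalized fluorescence | Control set: Carbachol positive, DMSO negative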

Experiment [7] can be described thus: blockers of RIG-like receptor reporter activation – cell-based, Sendai virus stimulus, luciferase, 10K MLSCN set, TLR/RLR signaling modifier project, primary screen (AID 602276;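 active = inhibition at or above 50% at 10 µM; inactive = inhibition below 50%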;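 note: firefly luciferase from ISG56 promoter only with Renilla not read in this screen; 0% = Sendai virus plus DMSO and 100% = medium plus DMSO without virus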). The settings on record: HEK293 RL24 IRF3 luciferase reporter, at 10 µM, stronger effect = higher value. For orientation: In a reporter assay the amount or activity of a reporter protein is the signal.

Experiment [8] is described as follows: TLR3 IRF3 reporter activation blockers – cell-based, poly I:C stimulus, luciferase, 10K MLSCN set, primary screen (AID 602277). The following applies: HEK293-TLR3 RL24 IRF3 luciferase reporter, at 10 µM, stronger effect = higher value.

Calls of active or inactive are those of the source.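 Rule for the calls, unless noted: active = inhibition of the reporter signal at or above 50%; inactive = inhibition below 50%.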

14 compounds from PubChem BioAssay can be followed below.

The inhibition is the drop in the measured response relative to a control, in per cent.

Muscarinic acetylcholine receptor M4 (Homo sapiens), sequence (P08173 whole entry, looked up): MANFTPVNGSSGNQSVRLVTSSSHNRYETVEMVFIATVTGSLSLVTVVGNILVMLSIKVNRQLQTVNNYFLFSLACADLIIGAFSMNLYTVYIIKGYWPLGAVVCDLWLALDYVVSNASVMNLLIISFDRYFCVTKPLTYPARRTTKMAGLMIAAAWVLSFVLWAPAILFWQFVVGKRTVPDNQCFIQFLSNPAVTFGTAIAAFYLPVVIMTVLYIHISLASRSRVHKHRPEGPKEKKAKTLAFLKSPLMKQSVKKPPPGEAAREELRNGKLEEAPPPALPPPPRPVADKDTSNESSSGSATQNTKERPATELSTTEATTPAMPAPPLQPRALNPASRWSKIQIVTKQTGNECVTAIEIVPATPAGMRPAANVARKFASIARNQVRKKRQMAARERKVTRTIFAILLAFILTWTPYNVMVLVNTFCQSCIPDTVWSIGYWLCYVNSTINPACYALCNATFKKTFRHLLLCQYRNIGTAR
Voltage-gated potassium channel subunit beta-2 (Rattus norvegicus), sequence (P62483 whole entry, looked up): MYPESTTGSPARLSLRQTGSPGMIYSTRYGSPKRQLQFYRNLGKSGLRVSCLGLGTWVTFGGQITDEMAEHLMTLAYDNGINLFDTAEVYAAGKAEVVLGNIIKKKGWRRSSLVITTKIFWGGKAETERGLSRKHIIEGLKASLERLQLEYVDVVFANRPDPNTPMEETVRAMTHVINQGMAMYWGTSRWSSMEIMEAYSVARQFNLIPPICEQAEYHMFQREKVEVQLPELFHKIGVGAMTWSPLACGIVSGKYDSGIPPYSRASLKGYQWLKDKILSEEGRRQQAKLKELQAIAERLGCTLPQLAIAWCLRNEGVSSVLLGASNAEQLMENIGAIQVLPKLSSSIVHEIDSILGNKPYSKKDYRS

On to `O=C(Cn1nnc(-c2cccc(C(F)(F)F)c2)n1)NC(=O)NCc1ccco1`, for which the cell count in experiment [1] turned out to be 323. The inhibition in experiment [1] is 19.4% (inactive); in experiment [3], 24.1% (inactive); in experiment [7], -0.353% (inactive); in experiment [8], 5.76% (inactive). For the same compound, the inhibition of aggregation in experiment [2] was -17% (inactive). Further, the nuclei count in experiment [2] amounted to 100%; in experiment [3], 101%. Further, the values for the fluorescence slope in experiment [4] and in experiment [6] were -0.44 (inactive) and 0.00673 (inactive), respectively. Further, in experiment [5], the NADPH fluorescence slope is -0.000353 (inactive).

Regarding `Clc1ccccc1OCc1nn2c(-c3ccncc3)nnc2s1`, in experiment [1], the cell count was 352. In addition, the inhibition in experiment [1] was 2.6% (inactive); in experiment [3] it was -23.5% (inactive); in experiment [7], 8.19% (inactive); in experiment [8], -3.24% (inactive). The inhibition of aggregation in experiment [2] is 35.5% (inactive). The nuclei count in experiment [2] came to 91.1%; in experiment [3] it was 118%. In addition, the values for the fluorescence slope in experiment [4] and in experiment [6] were -0.298 (inactive) and 0.00567 (inactive), respectively. Further, the NADPH fluorescence slope in experiment [5] is -6.4e-05 (inactive).

Take `COc1ccc(NC(=O)CCNC(=O)Cn2ccc3ccccc3c2=O)c(OC)c1`: the cell count in experiment [1] amounted to 707. Besides, the inhibition in experiment [1] is -8.4% (inactive); in experiment [3], -39.3% (inactive); in experiment [7], 14.4% (inactive); in experiment [8], 15.6% (inactive). Besides, the inhibition of aggregation in experiment [2] was 22.3% (inactive). The nuclei count came to 101% in experiment [2] and 115% in experiment [3]. For the same compound, the fluorescence slope in experiment [4] is -0.331 (inactive); in experiment [6], 0.00839 (inactive). In experiment [5], the NADPH fluorescence slope is -5.9e-05 (inactive).

With `CCn1c(=O)cc(SCC(=O)Nc2ccc3c(c2)OCO3)c2ccccc21`, the cell count in experiment [1] was determined as 368. Besides, the inhibition in experiment [1] was 3.1% (inactive); in experiment [3], -7.2% (inactive); in experiment [7], -16.8% (inactive); in experiment [8] it was -13.5% (inactive). Also, the inhibition of aggregation in experiment [2] is 1.5% (inactive). Moreover, the values for the nuclei count in experiment [2] and in experiment [3] were 97.6% and 115%, respectively. The figures for the fluorescence slope in experiment [4] and in experiment [6] were -0.432 (inactive) and 0.00544 (inactive), respectively. Further, the NADPH fluorescence slope in experiment [5] was 4e-05 (inactive).

For `CCCCC(CC)C(=O)Nc1ccc(Cl)cn1` (centres undefined), the cell count in experiment [1] was found to be 461. For the same compound, the inhibition was 8.5% (inactive) in experiment [1], -29.4% (inactive) in experiment [3], 13.3% (inactive) in experiment [7] and 17.2% (inactive) in experiment [8]. Besides, in experiment [2], the inhibition of aggregation is 4.5% (inactive). The nuclei count in experiment [2] was found to be 102%; in experiment [3], 117%. The fluorescence slope was -0.377 (inactive) in experiment [4] and 0.00769 (inactive) in experiment [6]. Besides, the NADPH fluorescence slope in experiment [5] was -7.8e-05 (inactive).

For the compound `COC(=O)CCN1CCC(C(N)=O)CC1`, the cell count in experiment [1] was found to be 336. The inhibition is -6.3% (inactive) in experiment [1], -132% (inactive) in experiment [3], 1.78% (inactive) in experiment [7] and 6.83% (inactive) in experiment [8]. Moreover, in experiment [2], the inhibition of aggregation was -4.2% (inactive). For the same compound, the values for the nuclei count in experiment [2] and in experiment [3] were 107% and 129%, respectively. The results for the fluorescence slope in experiment [4] and in experiment [6] were -0.437 (inactive) and 0.00663 (inactive), respectively. For the same compound, the NADPH fluorescence slope in experiment [5] was 6.8e-05 (inactive).

Turning to `CCOC(=O)c1sc(N2C(=O)C(O)=C(C(=O)c3ccco3)C2c2ccccc2)nc1C` (centres undefined), the cell count in experiment [1] amounted to 425. The inhibition in experiment [1] is 2.8% (inactive); in experiment [3] it was -43.5% (inactive); in experiment [7], 6.84% (inactive); in experiment [8], -6.96% (inactive). In addition, the inhibition of aggregation in experiment [2] was 9.3% (inactive). For the same compound, the figures for the nuclei count in experiment [2] and in experiment [3] were 102% and 97.4%, respectively. Further, the fluorescence slope is -0.37 (inactive) in experiment [4] and 0.00663 (inactive) in experiment [6]. Also, the NADPH fluorescence slope in experiment [5] was -5.7e-05 (inactive).

`O=C1c2oc3ccccc3c(=O)c2C(c2ccccn2)N1Cc1ccccc1` (centres undefined): the cell count in experiment [1] came to 440. Besides, the inhibition in experiment [1] is -8.7% (inactive); in experiment [3], -49.4% (inactive); in experiment [7] it was -16.4% (inactive); in experiment [8], -22.3% (inactive). The inhibition of aggregation in experiment [2] was 1.8% (inactive). Further, the nuclei count in experiment [2] was found to be 106%; in experiment [3] it was 125%. Also, the fluorescence slope in experiment [4] was -0.563 (inactive); in experiment [6], 0.00477 (inactive). The NADPH fluorescence slope in experiment [5] is -9.3e-06 (inactive).

Consider `COc1ccc(N(CC(=O)Nc2ccccc2SC)S(C)(=O)=O)cc1OC`, for which the cell count in experiment [1] was found to be 485. The inhibition was -15.7% (inactive) in experiment [1], -4.5% (inactive) in experiment [3], 19.9% (inactive) in experiment [7] and 19.3% (inactive) in experiment [8]. Also, the inhibition of aggregation in experiment [2] was -12% (inactive). Moreover, the nuclei count was determined as 65.5% in experiment [2] and 102% in experiment [3]. For the same compound, the fluorescence slope in experiment [4] was -0.468 (inactive); in experiment [6] it was 0.00494 (inactive). Moreover, the NADPH fluorescence slope in experiment [5] was -9.7e-06 (inactive).

Turning to `Cc1ccc(-n2ncc3c(N4CCN(c5ccc(F)cc5)CC4)ncnc32)c(C)c1`, the cell count in experiment [1] turned out to be 514. The inhibition in experiment [1] is -6.8% (inactive); in experiment [3] it was 32.4% (inactive); in experiment [7] it was -19.8% (inactive); in experiment [8] it was -65.4% (inactive). Also, the inhibition of aggregation in experiment [2] is 4.6% (inactive). Further, the values for the nuclei count in experiment [2] and in experiment [3] were 83.4% and 92.4%, respectively. Further, the fluorescence slope in experiment [4] is -0.521 (inactive); in experiment [6], 0.00599 (inactive). The NADPH fluorescence slope in experiment [5] is -0.000115 (inactive).

As for `O=S(=O)(NCC1CCCO1)c1ccc(S(=O)(=O)N2CCc3ccccc3C2)cc1` (centres undefined), in experiment [1], the cell count turned out to be 685. The inhibition in experiment [1] is -4.3% (inactive); in experiment [3], -132% (inactive); in experiment [7] it was 19.5% (inactive); in experiment [8] it was 19.5% (inactive). Also, in experiment [2], the inhibition of aggregation is -21.6% (inactive). The nuclei count in experiment [2] was found to be 97.8%; in experiment [3] it was 140%. The fluorescence slope in experiment [4] is -0.525 (inactive); in experiment [6] it was 0.00466 (inactive). Also, the NADPH fluorescence slope in experiment [5] was -3.8e-05 (inactive).

Take `CCOc1cc(C2C(C(=O)OC(C)C)=C(C)N=C3SCCC(=O)N32)ccc1OC(C)=O` (centres undefined): the cell count in experiment [1] was found to be 284. Also, the inhibition in experiment [1] was 5.8% (inactive); in experiment [3] it was 1.9% (inactive); in experiment [7] it was 11.7% (inactive); in experiment [8], 24% (inactive). Besides, the inhibition of aggregation in experiment [2] was 8.8% (inactive). For the same compound, the nuclei count in experiment [2] and in experiment [3] was 105% in each case. Moreover, the fluorescence slope in experiment [4] was -0.42 (inactive); in experiment [6], 0.00512 (inactive). In experiment [5], the NADPH fluorescence slope is -0.000412 (inactive).

Consider `CCn1c(SCC(=O)Nc2nccs2)nnc1-c1ccncc1`, for which the cell count in experiment [1] was determined as 331. Besides, the inhibition in experiment [1] was -1.4% (inactive); in experiment [3], -20.2% (inactive); in experiment [7], 14.8% (inactive); in experiment [8] it was 21.3% (inactive). Besides, the inhibition of aggregation in experiment [2] is -8.7% (inactive). In addition, the nuclei count in experiment [2] was determined as 110%; in experiment [3], 129%. The fluorescence slope in experiment [4] is -0.454 (inactive); in experiment [6], 0.00633 (inactive). The NADPH fluorescence slope in experiment [5] is -2.4e-05 (inactive).

For the compound `COc1ccc(C2=Nn3c(nnc3-c3cccnc3)SC2)cc1`, in experiment [1], the cell count is 367. The inhibition in experiment [1] is -0.8% (inactive); in experiment [3], 25.5% (inactive); in experiment [7], 5.59% (inactive); in experiment [8], 7.82% (inactive). In addition, the inhibition of aggregation in experiment [2] is 6.7% (inactive). Further, the nuclei count in experiment [2] came out at 104%; in experiment [3], 109%. Further, the fluorescence slope was -0.464 (inactive) in experiment [4] and 0.00808 (inactive) in experiment [6]. Also, the NADPH fluorescence slope in experiment [5] is 1.1e-05 (inactive).
